Reference: ChEMBL document CHEMBL1139384, “First Cdc7 kinase inhibitors: pyrrolopyridinones as potent and orally active antitumor agents. 2. Lead discovery” (J Med Chem, 2009)
pIC50: −log10 of the molar value. Active and inactive are the calls of the source. The rule behind the calls is not given here.

Legend:
[1] = Tmax in Beagle dog at 10 mg/kg, po administered as single dose; format: ADME, organism-based, Canis lupus familiaris; parameters: dose 10 mg/kg, route oral; conditions: in vivo
Outline: (§1)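 Overnight-fasted Beagle dogs, 2 per sex, in a crossover design: 5 mg/kg iv and 10 mg/kg po, two weeks apart, in 5% dextrose. Jugular blood was drawn up to 48 h, and urine was collected over 0–8, 8–24 and 24–48 h. Samples were assayed by LC/MS/MS and analysed noncompartmentally.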

HeLa [2] = experiment: Cell cycle arrest in human HeLa cells assessed as accumulation at S phase at 3 uM by fluorescence activated cell sorting; format: functional, cell-based
Outline: (§2)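 Logarithmically growing HeLa cells exposed to 3 µM for set times, labelled with 50 µM BrdU, fixed in 70% ethanol. DNA content by propidium iodide with RNase A, 30 min at 37 °C; BrdU by FITC anti-BrdU after 2N HCl denaturation; percent positive cells by FACS.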

[3] = molecular target: Cyclin-dependent kinase 5/CDK5 activator 1 (Homo sapiens, UniProt Q00535); experiment: Inhibition of CDK5/p25; format: protein-complex assay
[4] = Half life in nu/nu mouse at 10 mg/kg, po administered as single dose; format: ADME, organism-based; parameters: dose 10 mg/kg, route oral; conditions: in vivo
Outline: (§3)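 Single iv or oral dose in 5% dextrose to overnight-fasted animals. Nu/Nu mice: males, 3 per route, saphenous bleeds to 24 h. Han-Wistar rats: males, 3 per route, jugular bleeds to 24 h. Beagle dogs: 2 per sex, iv and po crossover 2 weeks apart, jugular bleeds to 48 h. Plasma by LC/MS/MS; noncompartmental parameters, AUC by linear trapezoid with extrapolation.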

HeLa [5] = experiment: Inhibition of DNA synthesis in human HeLa cells at 3 uM assessed as bromodeoxyuridine incorporation after 24 hrs; format: functional; parameters: scale not given: the % may be the effect or the level left; outline: as §2
[6] = Clearance in Wistar rat at 10 mg/kg, iv administered as single dose; format: ADME, organism-based; parameters: dose 10 mg/kg, route intravenous; conditions: in vivo; outline: as §3
[7] = molecular target: Hepatocyte growth factor receptor (Homo sapiens, UniProt P08581); experiment: Inhibition of MET
MCF7 = experiment: Antiproliferative activity against human MCF7 cells after 72 hrs by luciferase based assay; format: functional, cell-based; conditions: MCF7, 72 h
[8] = Volume of distribution at steady state in Wistar rat at 10 mg/kg, iv administered as single dose; format: ADME, organism-based; parameters: dose 10 mg/kg, route intravenous; conditions: in vivo, read-out: Vdss
Outline: (§4)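 Overnight-fasted male Han-Wistar rats got a single 10 mg/kg iv dose in 5% dextrose, three per leg. Jugular blood was drawn from 0.083 to 24 h. Urine was collected over 0–6 and 6–24 h. Plasma and urine were assayed by LC/MS/MS and analysed noncompartmentally. Vss = CL·MRT.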

[9] = molecular target: Cyclin-dependent kinase 4 (Homo sapiens, UniProt P11802); experiment: Inhibition of CDK4
Aurora kinase A = Aurora kinase A (Homo sapiens, UniProt O14965); experiment: Inhibition of AUR2
COLO 205 = experiment: Antiproliferative activity against human COLO205 cells after 72 hrs by luciferase based assay; format: functional, cell-based; conditions: COLO 205, 72 h
[10] = AUC (0 to infinity) in Beagle dog at 5 mg/kg, iv administered as single dose; format: ADME, organism-based, Canis lupus familiaris; parameters: time infinity, dose 5 mg/kg, route intravenous; conditions: plasma; outline: as §3
[11] = Cmax in Wistar rat at 10 mg/kg, iv administered as single dose; format: ADME, organism-based; parameters: dose 10 mg/kg, route intravenous; conditions: in vivo; outline: as §3
[12] = molecular target: T1, Cell division cycle 7-related protein kinase (Homo sapiens, UniProt O00311); experiment: Inhibition of human Cdc7 in human A2780 cells assessed as inhibition of Ser40 phosphorylation of Mcm2 protein at 3 uM up to 24 hrs; format: cell-based
Outline: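 Time course in A2780 cells held at 3 µM for up to 24 h. Extracts were made in 50 mmol/L Tris-HCl pH 6.8, 1% SDS, 1 mmol/L DTT with 10 s sonication, loaded at 15 µg per lane, and immunoblotted with antiphosphopeptide antibodies to MCM2 Ser40 and Ser53. Cleaved caspase 3 was also probed.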

[13] = Renal clearance in Wistar rat at 10 mg/kg, iv administered as single dose; format: ADME, organism-based, Kidney; parameters: dose 10 mg/kg, route intravenous; conditions: in vivo, read-out: CL_renal (converted); outline: as §4
[14] = molecular target: Inhibitor of nuclear factor kappa-B kinase subunit epsilon (Homo sapiens, UniProt Q14164); experiment: Inhibition of IKKi
HeLa [15] = experiment: Inhibition of DNA synthesis in human HeLa cells at 3 uM assessed as bromodeoxyuridine incorporation; format: functional; parameters: scale not given: the % may be the effect or the level left; outline: as §2
[16] = Volume of distribution at steady state in Beagle dog at 5 mg/kg, iv administered as single dose; format: ADME, organism-based, Canis lupus familiaris; parameters: dose 5 mg/kg, route intravenous; conditions: in vivo, read-out: Vdss; outline: as §1
[17] = Half life in Beagle dog at 10 mg/kg, po administered as single dose; format: ADME, organism-based, Canis lupus familiaris; parameters: dose 10 mg/kg, route oral; conditions: in vivo; outline: as §3
[18] = Inhibition of PDGFR
Cytochrome P450 1A2 = Cytochrome P450 1A2 (Homo sapiens, UniProt P05177); experiment: Inhibition of human CYP1A2; format: ADME
[19] = Metabolic stability in human hepatocytes expressing CYP3A4 assessed as drug remaining after 1 hr; format: ADME, cell-based, Hepatocyte; conditions: read-out: Stability
HeLa [20] = experiment: Inhibition of DNA synthesis in human HeLa cells at 3 uM assessed as bromodeoxyuridine incorporation after 6 hrs; format: functional; parameters: scale not given: the % may be the effect or the level left; outline: as §2
[21] = molecular target: Cyclin-dependent kinase 9 (Homo sapiens, UniProt P50750); experiment: Inhibition of CDK9
[22] = molecular target: ALK tyrosine kinase receptor (Homo sapiens, UniProt Q9UM73); experiment: Inhibition of ALK
A2780 = experiment: Antitumor activity against human A2780 cells xenografted in CDI nu/nu mouse assessed as tumor growth inhibition at 60 mg/kg, po administered for 10 days; format: functional; conditions: A2780, 240 h, read-out: TGI
HeLa [23] = experiment: Inhibition of DNA synthesis in human HeLa cells at 3 uM assessed as bromodeoxyuridine incorporation after 3 hrs; format: functional; parameters: scale not given: the % may be the effect or the level left; outline: as §2
[24] = Cmax in nu/nu mouse at 10 mg/kg, po administered as single dose; format: ADME, organism-based; parameters: dose 10 mg/kg, route oral; conditions: in vivo; outline: as §3
[25] = molecular target: T1, Cell division cycle 7-related protein kinase; experiment: Inhibition of human Cdc7 in human A2780 cells assessed as inhibition of Ser40 phosphorylation of Mcm2 protein after 4 hrs; format: cell-based
Outline: (§5)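 A2780 cells exposed for 4 h to a range of concentrations, then lysed in 50 mmol/L Tris-HCl pH 6.8, 1% SDS, 1 mmol/L DTT and sonicated 10 s. 15 µg protein per lane ([…]) was taken for Western blot with phospho-specific antibodies to MCM2 Ser40 and Ser53.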

[26] = molecular target: Serine/threonine-protein kinase 26 (Homo sapiens, UniProt Q9P289); experiment: Inhibition of MST4
[27] = molecular target: Proto-oncogene tyrosine-protein kinase receptor Ret (Homo sapiens, UniProt P07949); experiment: Inhibition of RET
[28] = molecular target: cAMP-dependent protein kinase catalytic subunit alpha (Homo sapiens, UniProt P17612); experiment: Inhibition of PKAalpha
[29] = Cmax in Beagle dog at 10 mg/kg, po administered as single dose; format: ADME, organism-based, Canis lupus familiaris; parameters: dose 10 mg/kg, route oral; conditions: in vivo; outline: as §3
[30] = molecular target: T1, Cell division cycle 7-related protein kinase; experiment: Inhibition of human Cdc7 in human A2780 cells assessed as inhibition of Ser53 phosphorylation of Mcm2 protein after 4 hrs; format: cell-based; outline: as §5
[31] = molecular target: Serine/threonine-protein kinase Nek6 (Homo sapiens, UniProt Q9HC98); experiment: Inhibition of NEK6
[32] = molecular target: STE20-like serine/threonine-protein kinase (Homo sapiens, UniProt Q9H2G2); experiment: Inhibition of STLK2

T1 sequence (O00311 whole entry, looked up): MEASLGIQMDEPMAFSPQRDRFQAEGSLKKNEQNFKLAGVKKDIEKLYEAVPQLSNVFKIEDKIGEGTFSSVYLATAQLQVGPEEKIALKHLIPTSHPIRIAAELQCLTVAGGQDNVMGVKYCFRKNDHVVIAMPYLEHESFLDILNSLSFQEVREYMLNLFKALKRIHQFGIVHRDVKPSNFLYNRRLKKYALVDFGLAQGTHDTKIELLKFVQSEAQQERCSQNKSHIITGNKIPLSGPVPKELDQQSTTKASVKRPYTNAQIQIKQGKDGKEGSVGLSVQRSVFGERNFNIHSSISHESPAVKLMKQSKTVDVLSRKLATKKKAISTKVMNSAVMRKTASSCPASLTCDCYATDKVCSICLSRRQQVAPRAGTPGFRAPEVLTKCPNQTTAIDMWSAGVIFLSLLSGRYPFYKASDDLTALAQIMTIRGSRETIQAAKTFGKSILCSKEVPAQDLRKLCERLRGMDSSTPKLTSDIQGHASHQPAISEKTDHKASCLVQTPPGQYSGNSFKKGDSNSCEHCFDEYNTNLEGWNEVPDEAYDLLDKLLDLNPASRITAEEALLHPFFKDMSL
Chain of ALK tyrosine kinase receptor (Q9UM73 whole entry): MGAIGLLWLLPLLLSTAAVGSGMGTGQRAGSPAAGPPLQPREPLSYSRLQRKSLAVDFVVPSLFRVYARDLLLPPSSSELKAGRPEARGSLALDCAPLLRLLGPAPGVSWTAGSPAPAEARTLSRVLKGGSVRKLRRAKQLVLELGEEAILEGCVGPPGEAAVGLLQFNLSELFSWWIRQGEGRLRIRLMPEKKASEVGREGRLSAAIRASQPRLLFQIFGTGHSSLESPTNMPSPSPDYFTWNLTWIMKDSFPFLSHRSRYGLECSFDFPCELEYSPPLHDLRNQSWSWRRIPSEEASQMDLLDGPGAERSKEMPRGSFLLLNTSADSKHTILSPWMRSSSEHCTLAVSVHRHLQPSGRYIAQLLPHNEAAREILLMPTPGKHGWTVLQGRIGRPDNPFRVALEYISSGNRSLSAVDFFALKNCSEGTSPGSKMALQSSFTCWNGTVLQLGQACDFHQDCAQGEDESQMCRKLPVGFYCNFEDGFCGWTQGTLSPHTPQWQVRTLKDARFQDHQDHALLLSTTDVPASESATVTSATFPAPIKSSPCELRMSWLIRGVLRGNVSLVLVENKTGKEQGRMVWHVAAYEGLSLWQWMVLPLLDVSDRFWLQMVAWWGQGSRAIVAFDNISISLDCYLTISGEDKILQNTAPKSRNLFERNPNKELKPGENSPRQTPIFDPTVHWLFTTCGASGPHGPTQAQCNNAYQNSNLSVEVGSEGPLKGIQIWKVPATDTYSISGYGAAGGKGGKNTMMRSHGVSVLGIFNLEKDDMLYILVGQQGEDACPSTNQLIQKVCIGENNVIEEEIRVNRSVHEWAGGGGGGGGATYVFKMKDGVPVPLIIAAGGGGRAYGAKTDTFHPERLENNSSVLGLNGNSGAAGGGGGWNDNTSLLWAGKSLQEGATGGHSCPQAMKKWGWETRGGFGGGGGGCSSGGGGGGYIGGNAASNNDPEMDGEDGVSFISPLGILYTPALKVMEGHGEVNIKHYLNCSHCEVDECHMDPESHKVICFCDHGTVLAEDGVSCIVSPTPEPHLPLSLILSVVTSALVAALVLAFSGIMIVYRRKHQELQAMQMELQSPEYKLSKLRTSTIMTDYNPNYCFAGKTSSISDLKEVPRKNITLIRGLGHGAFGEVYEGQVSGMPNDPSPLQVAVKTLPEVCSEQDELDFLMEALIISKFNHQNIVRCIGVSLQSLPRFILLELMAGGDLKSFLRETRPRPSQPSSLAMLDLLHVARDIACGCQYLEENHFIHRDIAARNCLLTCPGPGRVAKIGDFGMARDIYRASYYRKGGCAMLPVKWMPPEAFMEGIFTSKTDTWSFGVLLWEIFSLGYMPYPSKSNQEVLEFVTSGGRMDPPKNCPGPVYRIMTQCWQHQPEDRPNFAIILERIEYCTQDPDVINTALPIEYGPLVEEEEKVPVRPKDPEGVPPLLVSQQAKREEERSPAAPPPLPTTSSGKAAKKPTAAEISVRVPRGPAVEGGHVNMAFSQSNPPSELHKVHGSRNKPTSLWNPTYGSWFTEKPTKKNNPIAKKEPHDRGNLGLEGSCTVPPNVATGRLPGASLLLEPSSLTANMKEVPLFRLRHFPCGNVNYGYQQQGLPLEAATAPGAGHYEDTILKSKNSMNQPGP
Chain of Cyclin-dependent kinase 5/CDK5 activator 1 (Q00535 whole entry): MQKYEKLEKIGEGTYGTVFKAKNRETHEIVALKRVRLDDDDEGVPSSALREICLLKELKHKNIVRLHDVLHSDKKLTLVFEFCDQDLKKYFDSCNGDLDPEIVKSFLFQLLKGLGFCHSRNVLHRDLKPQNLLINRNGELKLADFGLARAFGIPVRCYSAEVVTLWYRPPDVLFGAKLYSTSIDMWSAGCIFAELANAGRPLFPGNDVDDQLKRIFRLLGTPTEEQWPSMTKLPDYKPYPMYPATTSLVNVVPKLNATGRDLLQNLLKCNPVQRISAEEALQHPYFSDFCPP
Chain of Cyclin-dependent kinase 5/CDK5 activator 1 (Q15078 whole entry, further chain): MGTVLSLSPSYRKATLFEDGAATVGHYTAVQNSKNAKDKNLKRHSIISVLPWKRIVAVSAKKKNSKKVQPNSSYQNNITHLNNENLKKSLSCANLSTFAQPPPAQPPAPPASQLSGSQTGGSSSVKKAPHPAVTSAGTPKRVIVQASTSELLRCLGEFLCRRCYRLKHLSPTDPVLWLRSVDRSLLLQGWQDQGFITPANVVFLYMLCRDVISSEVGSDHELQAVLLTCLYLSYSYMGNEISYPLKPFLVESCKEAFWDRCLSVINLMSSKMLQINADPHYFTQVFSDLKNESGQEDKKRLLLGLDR
Chain of Proto-oncogene tyrosine-protein kinase receptor Ret (P07949 whole entry): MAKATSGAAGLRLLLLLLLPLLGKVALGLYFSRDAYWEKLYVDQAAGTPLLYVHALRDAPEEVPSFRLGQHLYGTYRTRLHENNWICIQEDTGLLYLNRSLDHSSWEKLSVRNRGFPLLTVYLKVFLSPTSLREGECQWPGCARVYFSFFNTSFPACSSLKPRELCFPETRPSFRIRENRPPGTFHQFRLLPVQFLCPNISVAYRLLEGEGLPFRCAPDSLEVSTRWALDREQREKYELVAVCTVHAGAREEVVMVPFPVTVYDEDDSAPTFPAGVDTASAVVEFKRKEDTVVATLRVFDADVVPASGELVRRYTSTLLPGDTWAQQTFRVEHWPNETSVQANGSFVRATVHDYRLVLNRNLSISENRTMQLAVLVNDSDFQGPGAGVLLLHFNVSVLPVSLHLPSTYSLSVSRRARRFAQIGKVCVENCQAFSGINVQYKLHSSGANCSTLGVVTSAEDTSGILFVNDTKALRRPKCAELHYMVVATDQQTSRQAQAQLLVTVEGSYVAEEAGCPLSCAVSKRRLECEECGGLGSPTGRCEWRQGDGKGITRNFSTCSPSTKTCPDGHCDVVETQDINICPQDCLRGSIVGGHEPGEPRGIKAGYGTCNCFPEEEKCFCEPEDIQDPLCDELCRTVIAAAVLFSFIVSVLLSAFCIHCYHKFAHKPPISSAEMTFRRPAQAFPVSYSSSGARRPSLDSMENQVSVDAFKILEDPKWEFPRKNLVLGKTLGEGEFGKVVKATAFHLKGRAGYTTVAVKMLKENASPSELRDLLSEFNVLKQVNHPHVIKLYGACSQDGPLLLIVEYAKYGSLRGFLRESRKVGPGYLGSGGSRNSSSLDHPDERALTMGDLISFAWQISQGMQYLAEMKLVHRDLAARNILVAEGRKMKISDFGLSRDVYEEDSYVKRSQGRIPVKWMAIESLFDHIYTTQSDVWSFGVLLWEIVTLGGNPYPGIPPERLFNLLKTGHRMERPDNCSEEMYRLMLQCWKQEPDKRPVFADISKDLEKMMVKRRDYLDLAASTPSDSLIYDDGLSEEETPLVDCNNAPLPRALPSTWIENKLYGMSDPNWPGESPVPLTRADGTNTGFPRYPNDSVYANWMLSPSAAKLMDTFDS
Chain of Serine/threonine-protein kinase Nek6 (Q9HC98 whole entry): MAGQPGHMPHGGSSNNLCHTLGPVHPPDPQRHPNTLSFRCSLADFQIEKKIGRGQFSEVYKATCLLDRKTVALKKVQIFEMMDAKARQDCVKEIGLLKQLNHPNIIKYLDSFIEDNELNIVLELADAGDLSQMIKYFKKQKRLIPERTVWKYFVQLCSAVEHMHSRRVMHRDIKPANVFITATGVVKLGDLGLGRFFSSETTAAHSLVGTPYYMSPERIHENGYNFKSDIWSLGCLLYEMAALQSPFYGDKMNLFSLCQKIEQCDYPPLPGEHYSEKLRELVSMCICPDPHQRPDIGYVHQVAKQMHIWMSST
Chain of Aurora kinase A (O14965 whole entry): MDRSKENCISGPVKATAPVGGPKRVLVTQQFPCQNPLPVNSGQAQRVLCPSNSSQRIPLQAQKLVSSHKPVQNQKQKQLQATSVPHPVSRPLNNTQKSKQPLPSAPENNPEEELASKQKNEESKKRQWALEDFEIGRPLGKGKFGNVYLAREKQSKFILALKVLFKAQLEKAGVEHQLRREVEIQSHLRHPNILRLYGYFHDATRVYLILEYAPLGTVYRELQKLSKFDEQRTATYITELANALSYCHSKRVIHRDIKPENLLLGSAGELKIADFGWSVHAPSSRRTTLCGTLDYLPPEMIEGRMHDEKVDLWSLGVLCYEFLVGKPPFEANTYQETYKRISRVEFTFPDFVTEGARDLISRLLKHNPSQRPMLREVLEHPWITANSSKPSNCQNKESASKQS
Chain of Cyclin-dependent kinase 9 (P50750 whole entry): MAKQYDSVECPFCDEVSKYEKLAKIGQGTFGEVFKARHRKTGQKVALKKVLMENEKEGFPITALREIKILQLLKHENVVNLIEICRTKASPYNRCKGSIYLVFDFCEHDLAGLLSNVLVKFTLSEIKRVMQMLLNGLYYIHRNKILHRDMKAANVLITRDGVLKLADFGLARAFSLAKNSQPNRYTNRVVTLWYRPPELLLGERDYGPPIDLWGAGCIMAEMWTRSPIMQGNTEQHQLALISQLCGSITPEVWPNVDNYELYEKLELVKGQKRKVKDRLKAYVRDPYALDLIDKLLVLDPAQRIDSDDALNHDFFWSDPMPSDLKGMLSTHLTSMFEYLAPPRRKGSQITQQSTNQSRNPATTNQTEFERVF

## Nc1nccc(-c2cc3c([nH]2)[C@@H](CCF)CNC3=O)n1
[1]
  Tmax: 0.3 h
HeLa [2]
  Activity: Active
[3]
  pIC50: 5.79
[4]
  half-life: 1 h
HeLa [5]
  Activity: 3%
[6]
  clearance: 30 mL/min/kg
[7]
  pIC50: < 5.40
MCF7
  pIC50: 5.96
[8]
  Vd: 2.1 L/kg
[9]
  pIC50: < 5.40
Aurora kinase A
  pIC50: < 5.40
COLO 205
  pIC50: 6.30
[10]
  AUC(0-inf): 6.3 µM·h
[11]
  Cmax: 15.7 µM
[12]
  Activity: Active
[13]
  CL renal: 18.3 mL/min/kg
[14]
  pIC50: < 5.40
HeLa [15]
  Activity: 35%
[16]
  Vd: 2.1 L/kg
[17]
  half-life: 1.2 h
[18]
  pIC50: < 5.40
Cytochrome P450 1A2
  Activity: Not Active
[19]
  remaining at 1 h: 95%
HeLa [20]
  Activity: 16%
[21]
  pIC50: 7.55
[22]
  pIC50: < 5.40
A2780
  inhibition in vivo at 60 mg/kg: 68%
HeLa [23]
  Activity: 28%
[24]
  Cmax: 2.6 µM
[25]
  MED: 0.6 µM
[26]
  pIC50: < 5.40
[27]
  pIC50: < 5.40
[28]
  pIC50: < 5.40
[29]
  Cmax: 5.5 µM
[30]
  MED: 0.6 µM
[31]
  pIC50: < 5.40
[32]
  pIC50: < 5.40
